According to ChEMBL document CHEMBL5380787, “Optimized M24B Aminopeptidase Inhibitors for CARD8 Inflammasome Activation” (J Med Chem, 2023):
Calls of active or inactive are those of the source. The calls are words filed in the database; no cut-off is given here.

Tests used:
[1] = system: MV4-11; assay: Cytotoxicity against CASP1 knockout human MV4-11 cells assessed as reduction in cell viability at 0.015 to 100 uM incubated for 24 hrs by celltiter-glo assay; type: functional; settings: dose 0.015-100 µM
Procedure, shortened: (§1)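 MV4;11 cells (WT or CASP1−/−), grown in RPMI 1640 with 10% FBS at 37 °C, 5% CO2, plated 2000 cells/well, dosed by pintool across 100 μM to 15.2 nM in three-fold steps for 24 h. Viability by CellTiter-Glo luminescence after 2 min shaking and 10 min at 25 °C. IC50 as mean ± SEM of three biological replicates.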

[2] = system: MV4-11; assay: Cytotoxicity against human MV4-11 cells assessed as reduction in cell viability incubated for 24 hrs by celltiter-glo assay; type: functional, cell-based; settings: MV4-11, 24 h; procedure, shortened: as §1
[3] = system: MV4-11; assay: Cytotoxicity against human MV4-11 cells assessed as reduction in cell viability at 0.015 to 100 uM incubated for 24 hrs by celltiter-glo assay; type: functional; settings: dose 0.015-100 µM; procedure, shortened: as §1
[4] = target: T1, Xaa-Pro dipeptidase (Homo sapiens, UniProt P12955); assay: (§2) Inhibition of recombinant human PEPD using Ala-Pro as substrate assessed as alanine release by measuring increase in fluorescense signal by fluorescence based analysis
T1 sequence (P12955 whole entry): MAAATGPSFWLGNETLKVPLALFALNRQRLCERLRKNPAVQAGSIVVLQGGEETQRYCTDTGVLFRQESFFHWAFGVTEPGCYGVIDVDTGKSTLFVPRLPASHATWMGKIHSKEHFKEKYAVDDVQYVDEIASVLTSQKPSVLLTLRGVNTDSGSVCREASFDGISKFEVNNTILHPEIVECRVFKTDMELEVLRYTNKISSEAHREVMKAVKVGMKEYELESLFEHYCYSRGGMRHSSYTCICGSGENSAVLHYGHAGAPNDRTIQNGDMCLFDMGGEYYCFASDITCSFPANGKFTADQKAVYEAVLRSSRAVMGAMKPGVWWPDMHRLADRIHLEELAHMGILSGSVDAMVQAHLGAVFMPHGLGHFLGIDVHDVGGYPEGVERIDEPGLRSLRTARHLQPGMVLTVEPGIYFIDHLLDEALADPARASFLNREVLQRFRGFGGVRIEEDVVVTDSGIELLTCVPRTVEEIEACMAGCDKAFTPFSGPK

[5] = system: OCI-AML2; assay: Cytotoxicity against human OCI-AML2 cells assessed as reduction in cell viability at 1 uM incubated for 24 hrs by celltiter-glo assay relative to control; type: functional
Procedure, shortened: (§3)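 Single-dose viability screen. MV4;11 or OCI-AML2 cells at 2000 cells/well were exposed to 1 μM compound for 24 h. Viability was read by CellTiter-Glo luminescence and expressed as percent inhibition. Values are means of three biological replicates.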

[6] = target: T2, Xaa-Pro dipeptidase (Homo sapiens) (UniProt P12955); assay: Inhibition of recombinant human PEPD using Ala-Pro as substrate assessed as alanine release by measuring increase in fluorescense signal at 1 uM by fluorescence based analysis relative to control
T2 sequence (whole entry): T1 sequence (P12955 whole entry)
Procedure, shortened: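 Recombinant human PEPD at 50 nM was incubated with Ala-Pro at 40 μM final and compound. Released alanine was detected by coupled alanine transaminase/pyruvate oxidase conversion to H2O2 and resorufin fluorescence (Ex/Em 535/587 nm) at 25 °C.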

[7] = system: MV4-11; assay: Cytotoxicity against CASP1 knockout human MV4-11 cells assessed as reduction in cell viability incubated for 24 hrs by celltiter-glo assay; type: functional, cell-based; settings: MV4-11, 24 h; procedure, shortened: as §1
[8] = target: T3, Xaa-Pro aminopeptidase 1 (Homo sapiens, UniProt Q9NQW7); assay: Inhibition of 6-His tagged XPNPEP1 (unknown origin) expressed in Escherichia coli Rosetta DE3 cells using H-Lys(abz)-Pro-Pro-pNA as substrate at 20 uM incubated for 60 mins by fluorescence based analysis relative to control
Procedure, shortened: (§4)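 His6-tagged XPNPEP1 was expressed in E. coli Rosetta DE3 (IPTG, 16 h, 37 °C) and purified on TALON resin. Enzyme at 3.5 nM was exposed to compound, then H-Lys(abz)-Pro-Pro-pNA was added at 100 μM final. Fluorescence (Ex/Em 320/410) was followed for 60 min. Single-point inhibition used 20 μM; IC50 as mean ± SEM of three biological replicates.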

[9] = system: MV4-11; assay: Cytotoxicity against human MV4-11 cells assessed as reduction in cell viability at 1 uM incubated for 24 hrs by celltiter-glo assay relative to control; type: functional; procedure, shortened: as §3
[10] = target: T3, Xaa-Pro aminopeptidase 1; assay: Inhibition of 6-His tagged XPNPEP1 (unknown origin) expressed in Escherichia coli Rosetta DE3 cells using H-Lys(abz)-Pro-Pro-pNA as substrate incubated for 60 mins by fluorescence based analysis; procedure, shortened: as §4
[11] = Stability in human MV4-11 cells assessed as retention time of parent compound incubated for 24 hrs by LC/MS analysis; type: ADME, cell-based; settings: mv4-11, 24 h
Procedure, shortened: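 Compound was held in MV4;11 conditioned medium for 24 h at 37 °C, then LC/MS was run, recording the retention times of the parent ester and its free acid.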

[12] = target: T2, Xaa-Pro dipeptidase (Homo sapiens); assay: as §2

T3 sequence (Q9NQW7 whole entry): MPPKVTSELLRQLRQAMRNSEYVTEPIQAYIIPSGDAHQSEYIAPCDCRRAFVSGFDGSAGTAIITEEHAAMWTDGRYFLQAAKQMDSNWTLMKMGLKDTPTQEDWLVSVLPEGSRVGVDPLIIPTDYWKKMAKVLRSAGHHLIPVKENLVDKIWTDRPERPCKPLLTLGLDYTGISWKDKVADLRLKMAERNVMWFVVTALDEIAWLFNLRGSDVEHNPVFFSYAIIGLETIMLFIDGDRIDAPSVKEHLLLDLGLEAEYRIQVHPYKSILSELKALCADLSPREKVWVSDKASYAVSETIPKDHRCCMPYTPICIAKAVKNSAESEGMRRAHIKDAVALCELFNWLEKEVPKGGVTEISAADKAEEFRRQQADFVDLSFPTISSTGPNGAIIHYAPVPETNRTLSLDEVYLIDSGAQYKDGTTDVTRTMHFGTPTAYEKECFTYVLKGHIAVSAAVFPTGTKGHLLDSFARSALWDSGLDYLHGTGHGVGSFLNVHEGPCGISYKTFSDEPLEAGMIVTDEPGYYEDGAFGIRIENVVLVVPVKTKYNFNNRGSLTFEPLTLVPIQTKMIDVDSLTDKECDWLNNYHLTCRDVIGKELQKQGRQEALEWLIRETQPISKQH

Structure (SMILES)	Activity [1]	IC50 [2]	Activity [3]	also measured
COC(=O)[C@@H]1CCCN1C(=O)[C@@H](O)[C@H](N)c1ccccc1	97%	15 µM	32%	–
COC(=O)[C@@H]1CCCN1C(=O)[C@@H](O)[C@H](N)c1ccc2ccoc2c1	85%	60 µM	44%	–
COC(=O)[C@@H]1CCCN1C(=O)[C@@H](O)[C@H](N)CCCCO	92%	> 100 µM	87%	–
COC(=O)[C@@H]1CCCN1C(=O)[C@@H](O)[C@H](N)CC(C)(C)C	100%	> 100 µM	20%	–
CC(C)C[C@@H](N)[C@H](O)C(=O)N1CCC[C@H]1CNS(C)(=O)=O	97%	> 100 µM	89%	IC50 [4]: > 100 µM
CC(C)C[C@@H](N)[C@H](O)C(=O)N1CCC[C@H]1c1nnn[nH]1	95%	> 100 µM	85%	–
COC(=O)[C@H](Cc1ccccc1)NC(=O)[C@@H]1CCCN1C(=O)[C@@H](O)[C@H](N)CC(C)C	–	0.66 µM	–	Activity [5]: 42%; inhibition [6]: 43%; IC50 [7]: > 20 µM; inhibition [8]: 81%; Activity [9]: 72%
CC(C)C[C@H](NC(=O)[C@@H]1CCCN1C(=O)[C@@H](O)[C@H](N)CC(C)C)C(N)=O	–	> 100 µM	–	–
COC(=O)[C@@H]1CCCN1C(=O)[C@@H](O)[C@H](N)CCC(F)(F)F	100%	> 100 µM	68%	–
CC(C)C[C@H](NC(=O)[C@@H]1CCCN1C(=O)[C@@H](O)[C@H](N)CC(C)C)C(=O)NCCc1ccc2cc[nH]c2c1	–	1.3 µM	–	IC50 [10]: 2 µM; IC50 [4]: 10 µM
CC(C)C[C@H](NC(=O)[C@@H]1CCCN1C(=O)[C@@H](O)[C@H](N)CC(C)C)C(=O)O	–	–	–	inhibition [10]: Active; Retention_time [11]: 2.6 min; inhibition [12]: Active
COC(=O)[C@@H]1CCCN1C(=O)[C@@H](O)[C@H](N)Cc1ccccc1	97%	> 100 µM	73%	–
COC(=O)[C@H](C)NC(=O)[C@@H]1CCCN1C(=O)[C@@H]1CCCN1C(=O)[C@@H](O)[C@H](N)CC(C)C	–	35 µM	–	Activity [5]: 95%; inhibition [6]: 96%; IC50 [7]: > 100 µM; inhibition [8]: 23%; Activity [9]: 107%
CC[C@H](C)[C@H](NC(=O)[C@@H]1CCCN1C(=O)[C@@H](O)[C@H](N)CC(C)C)C(=O)OC	–	0.6 µM	–	Activity [5]: 42%; inhibition [6]: 48%; IC50 [7]: > 20 µM; inhibition [8]: 68%; Activity [9]: 56%
COC(=O)[C@H](Cc1ccccc1)NC(=O)[C@@H](O)[C@H](N)CC(C)C	7%	5.4 µM	8%	IC50 [4]: > 100 µM
COC(=O)[C@@H]1C[C@H](O)CN1C(=O)[C@@H](O)[C@H](N)CC(C)C	102%	> 100 µM	99%	IC50 [4]: > 100 µM
CC(C)C[C@H](NC(=O)[C@@H]1CCCN1C(=O)[C@@H](O)[C@H](N)CC(C)C)C(=O)NCCF	–	3 µM	–	–
CC(C)CCNC(=O)[C@H](CC(C)C)NC(=O)[C@@H]1CCCN1C(=O)[C@@H](O)[C@H](N)CC(C)C	–	1 µM	–	–
COC(=O)[C@@H]1C[C@H](C)CN1C(=O)[C@@H](O)[C@H](N)CC(C)C	96%	5.6 µM	10%	–
COC(=O)[C@@H]1CCCN1C(=O)[C@@H](O)[C@H](N)C1CC1	102%	> 100 µM	85%	–
CC(C)C[C@H](NC(=O)[C@@H]1CCCN1C(=O)[C@@H](O)[C@H](N)CC(C)C)C(=O)NCCc1ccccc1	–	0.84 µM	–	Retention_time [11]: 3.24 min
